Consider 17 compounds from ChEMBL document CHEMBL4765483 (J Med Chem, 2021).

Details in all cases: Cell membrane
For test [1], the target named is T1, Adenosine receptor A3 (Homo sapiens) (UniProt P0DMS8).
T1 sequence (whole entry): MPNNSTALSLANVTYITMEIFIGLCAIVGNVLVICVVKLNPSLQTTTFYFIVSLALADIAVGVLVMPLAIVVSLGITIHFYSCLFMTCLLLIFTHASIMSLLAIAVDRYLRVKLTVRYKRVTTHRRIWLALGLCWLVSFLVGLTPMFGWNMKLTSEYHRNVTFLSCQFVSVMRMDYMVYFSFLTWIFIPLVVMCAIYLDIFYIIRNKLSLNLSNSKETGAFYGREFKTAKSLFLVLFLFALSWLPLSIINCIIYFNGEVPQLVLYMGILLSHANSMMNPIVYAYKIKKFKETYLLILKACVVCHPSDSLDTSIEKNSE
Briefly: Displacement of [3H]NECA from adenosine A3 receptor expressed in human HeLa cell membranes at 1 uM incubated for 180 mins by scintillation counting method. Summed up:
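hA3AR in HeLa membranes (3 pmol/mg protein) with 10 nM [3H]NECA (KD 8.7 nM); nonspecific binding with 100 μM R-PIA; incubated 180 min at 25 °C, washed, filtered, radioactivity counted.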
On the technique in general: In a radioligand displacement assay an active substance lowers the binding of a labelled ligand.

For test [2], the target named is T2, Adenosine receptor A1 (Homo sapiens) (UniProt P30542).
T2 sequence (whole entry): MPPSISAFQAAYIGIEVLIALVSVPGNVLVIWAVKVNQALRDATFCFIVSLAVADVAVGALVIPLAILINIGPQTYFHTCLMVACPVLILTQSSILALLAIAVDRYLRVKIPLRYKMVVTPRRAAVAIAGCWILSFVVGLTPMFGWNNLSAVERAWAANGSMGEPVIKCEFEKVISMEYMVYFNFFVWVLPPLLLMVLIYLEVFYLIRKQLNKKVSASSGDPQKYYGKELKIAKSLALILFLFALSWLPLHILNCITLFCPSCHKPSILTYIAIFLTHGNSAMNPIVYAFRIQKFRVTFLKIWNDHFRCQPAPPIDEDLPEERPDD
Kind of test: Displacement of [3H]DPCPX from human adenosine A1 receptor expressed in CHO cell membranes at 1 uM incubated for 60 mins by scintillation counting method.

Test [3] deals with Adenosine receptor A2a (Homo sapiens) (UniProt P29274). Kind of test: Displacement of [3H]ZM2421385 from adenosine A2A receptor expressed in human HeLa cell membranes at 1 uM incubated for 30 mins by scintillation counting method.
Adenosine receptor A2a (Homo sapiens), sequence (P29274 whole entry): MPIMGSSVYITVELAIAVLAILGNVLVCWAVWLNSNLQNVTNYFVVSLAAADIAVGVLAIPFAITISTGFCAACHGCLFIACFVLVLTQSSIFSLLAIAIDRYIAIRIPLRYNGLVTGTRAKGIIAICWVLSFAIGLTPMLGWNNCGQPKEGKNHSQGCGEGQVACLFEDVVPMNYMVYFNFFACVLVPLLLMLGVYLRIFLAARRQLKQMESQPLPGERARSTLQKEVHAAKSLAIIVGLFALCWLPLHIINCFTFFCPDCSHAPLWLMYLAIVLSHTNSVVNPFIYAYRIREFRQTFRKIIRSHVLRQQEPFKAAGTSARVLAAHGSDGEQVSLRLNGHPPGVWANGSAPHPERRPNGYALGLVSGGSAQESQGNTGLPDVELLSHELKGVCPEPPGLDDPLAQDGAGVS
Test [4] has as its target T3, Adenosine receptor A2b (Homo sapiens) (UniProt P29275).
T3 sequence (whole entry): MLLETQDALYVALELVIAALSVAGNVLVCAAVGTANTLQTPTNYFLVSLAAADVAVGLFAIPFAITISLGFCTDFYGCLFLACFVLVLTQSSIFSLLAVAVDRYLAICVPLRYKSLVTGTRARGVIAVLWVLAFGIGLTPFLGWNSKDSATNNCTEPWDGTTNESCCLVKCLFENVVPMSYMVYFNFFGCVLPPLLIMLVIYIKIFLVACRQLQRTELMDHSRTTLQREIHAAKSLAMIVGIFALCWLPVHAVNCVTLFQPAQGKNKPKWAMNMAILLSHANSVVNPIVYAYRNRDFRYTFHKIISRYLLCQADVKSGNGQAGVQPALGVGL
Briefly: Displacement of [3H]DPCPX from human adenosine A2B receptor expressed in HEK293 cell membranes at 1 uM incubated for 30 mins by scintillation counting method.

For the compound `CC1=C(C(=O)OC(C)(C)C)C(c2cccs2)NC(=S)N1` (racemic), the inhibition worked out at 22% in test [1], 22% in test [2], 7% in test [3] and 26% in test [4].
Consider `CC1=C(C(=O)OC(C)(C)C)C(c2ccsc2)NC(=S)N1` (racemic), for which the inhibition in test [1] is 16%; in test [2], 16%; in test [3] it was 22%; in test [4], 26%.
On to `CC1=C(C(=O)OCC(C)C)C(c2ccco2)NC(=O)N1C` (racemic), for which the inhibition worked out at 23% in test [1], 13% in test [2], 3% in test [3] and 4% in test [4].
On the same counts, the results for `CC1=C(C(=O)OCC(C)C)C(c2cccs2)NC(S)=N1` (racemic) are 4%, 1%, 2% and 12%.
As to `CC1=C(C(=O)OCC(C)C)C(c2ccoc2)NC(=S)N1` (racemic), the inhibition in test [1] worked out at 1%; in test [2], 12%; in test [3] it was 35%; in test [4] it was 1%.
Regarding `CC1=C(C(=O)OCC(C)C)C(c2ccsc2)NC(=S)N1` (racemic), the inhibition stood at 2% in test [1], 8% in test [2], 1% in test [3] and 15% in test [4].
On to `CC1=C(C(=O)OCc2ccccc2)C(c2cccs2)NC(=S)N1` (racemic), for which the inhibition was 24% in test [1], 34% in test [2], 63% in test [3] and 45% in test [4] (filed as antagonist).
For `CC1=C(C(=O)OCc2ccccc2)C(c2ccoc2)NC(=S)N1` (racemic), the inhibition came out at 20% in test [1], 25% in test [2], 16% in test [3] and 36% in test [4].
For the compound `CC1=C(C(=O)OCc2ccccc2)C(c2ccsc2)NC(=S)N1` (racemic), the inhibition was 2% in test [1], 3% in test [2], 16% in test [3] and 10% in test [4].
On the same counts, the results for `CCCOC(=O)C1=C(C)N(C)C(=O)NC1c1ccco1` (racemic) are 8%, 3%, 2% and 23%.
On the same counts, the results for `CCCOC(=O)C1=C(C)NC(=S)NC1c1cccs1` (racemic) are 10%, 7%, 1% and 3%.
Regarding `CCCOC(=O)C1=C(C)NC(=S)NC1c1ccoc1` (racemic), the inhibition amounted to 3% in test [1], 4% in test [2], 2% in test [3] and 45% in test [4] (filed as antagonist).
Consider `CCCOC(=O)C1=C(C)NC(=S)NC1c1ccsc1` (racemic), for which the inhibition in test [1] stood at 1%; in test [2], 5%; in test [3] it was 1%; in test [4], 26%.
For the compound `COC(=O)C1=C(C)N(C)C(=O)NC1c1ccco1` (racemic), the inhibition in test [1] was 9%; in test [2] it was 45%; in test [3], 1%; in test [4] it was 31%.
Taken in the same sequence, the figures for `COC(=O)C1=C(C)NC(=S)NC1c1cccs1` (racemic) were 1%, 1%, 1% and 10%.
With `COC(=O)C1=C(C)NC(=S)NC1c1ccoc1` (racemic), the inhibition in test [1] was 3%; in test [2], 25%; in test [3] it was 1%; in test [4] (filed as antagonist), 48%.
Regarding `COC(=O)C1=C(C)NC(=S)NC1c1ccsc1` (racemic), the inhibition was 3% in test [1], 3% in test [2], 1% in test [3] and 38% in test [4].

The term inhibition denotes the drop in the measured response relative to a control, in per cent. Read a low inhibition as a weak effect.
